Screens as filed in PubChem.
A selection: hits, their analogues and other compounds. The true share with any hit is near 3.9%.
STAT1 act-1: STAT1 signaling activators, primary screen, cell-based, HTS, luciferase reporter. NIH 3T3 STAT1-luciferase reporter, IFN-gamma, luminescence; 100% = IFN-gamma alone, no compound. AID 932, 2007. 200,000 compounds, 2.6% hits. activation (% of control), % at 5.5 µM;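 active means activation above the screen-wide mean activation plus 3 SD, cut at about 130% in these data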;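 further: raw ratio to IFN-gamma control signal so 100% means no change and 0% no light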
Pf gamet viab: late stage P. falciparum gametocyte viability inhibitors, primary screen, ATP luminescence, HTS; 150,000 compounds, 0.065% hits; P. falciparum stage V gametocytes, 24 h; AID 743093, 2013; inhibition, % at 10.9 µM;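 active means inhibition above the mean plus 3 SD of compounds within the control limits, set per campaign, cut at about 38% in these data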;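 further: 0% = DMSO wells and 100% = medium only without gametocytes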
STAT3 act-1: IL-6 driven STAT3 reporter potentiators, primary screen, U3A cells, luciferase, luminescence, MLSCN library; AID 871, 2007; IL-6 STAT3-luciferase reporter; 100% = signal with IL-6 EC80 alone; 190,000 compounds, 0.91% hits; activation (% of control), % at 5.6 µM;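 active means activation above the screen-wide mean of compound activation plus 3 SD, cut at about 130% in these data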;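 further: 0% = background luminescence of wells with medium and substrate only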
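Detection: reporter luminescence signal / Assay system: STAT1-lacking human U3A cells, STAT3 luciferase reporter / Incubation: compound pre-incubation 1 h before IL-6, then 6 h stimulation at 37 °C / Control set: IL-6-only high control / Read-out: % activation relative to IL-6 control / Probe or stimulus: Interleukin-6, 33 ng/mL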
STAT1 inh: STAT1 signaling inhibitors, primary screen, cell-based, HTS, luciferase reporter; 200,000 compounds, 0.35% hits; inhibition, % at 5.5 µM; AID 920, 2007; NIH 3T3 STAT1-luciferase reporter, IFN-gamma, luminescence;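 active means inhibition above a set limit, the mean inhibition across all tested compounds plus 3 SD, cut at about 34% in these data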;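 further: 0% = IFN-gamma with DMSO and 100% = IFN-gamma with 300 µM nifuroxazide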
APP 5'UTR act: activators of APP 5'UTR luciferase reporter, primary screen, SH-SY5Y cells; SH-SY5Y APP 5'UTR luciferase reporter, luminescence; zero percent = DMSO vehicle wells; activation, % at 2 µM; 190,000 compounds, 1% hits; AID 1276, 2008;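 active means activation above a set limit, based on mean plus 3 SD of controls, cut at about 140% in these data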
NF-kB expr up: activators of NF-kB expression in neurons, primary screen, cell-based, HTS; human neuronal cells, NF-kB reporter expression; active compounds read high; fold change at 12.5 µM; 190,000 compounds, 1.6% hits; AID 1239, 2008; in the data active means fold change above about 3.3
STAT3 act-2: STAT3 reporter potentiators, retest of hits, confirmation, U3A cells, luciferase, luminescence. potentiation (% of control), % at 5.7 µM. IL-6 potentiation; U3A cells lack STAT1; 100 means same as IL-6 alone. shares compounds with STAT3 act-1. AID 1267, 2008. 1,200 compounds, 64% hits;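 active means percent activation of the STAT3 luciferase reporter above a set limit taken from the earlier primary screen, cut at about 130% in these data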;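 further: 0% = background signal of medium plus substrate and 100% = median of IL-6 with DMSO wells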
NFkB act 2: NF-kB reporter activators in human cells, counter-screen for STAT3 activator project; shares compounds with STAT3 act-1; NF-kappaB reporter activation; activation (% of control), % at 5.7 µM; 1,200 compounds, 11% hits; AID 1309, 2008; in the data active means activation above about 120%;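 further: reporter induced by TNF-alpha stimulation; 100% = median of stimulated DMSO wells and 0% = no signal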
STAT1 act-2: STAT1 reporter activators, IFN-gamma induced, counter-screen for STAT3 activator project, cell-based, NIH 3T3, luciferase luminescence | NIH 3T3 STAT1-luciferase reporter | activation (% of control), % at 5.7 µM | shares compounds with STAT3 act-1 | AID 1318, 2008 | 1,200 compounds, 13% hits;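 active means activation above the solvent-only control well mean plus 3 SD, set per screening run, cut at about 120% in these data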;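 further: 100% = IFN-gamma with DMSO median signal so 100% means no change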
* hit, by the source's call; . = not tested or not shown.

SMILES | STAT1 act-1 | Pf gamet viab | STAT3 act-1 | STAT1 inh | APP 5'UTR act | NF-kB expr up | STAT3 act-2 | NFkB act 2 | STAT1 act-2
COc1cccc(C2c3[nH]c4ccccc4c3CCN2Cc2cnn(C)c2)c1 (stereo not given) | . | 13 | . | . | . | . | . | . | .
COc1ccc(OCC(=O)C2CC2)c(C#N)c1 | . | -2 | . | . | . | . | . | . | .
O=c1oc2ccc3ccccc3c2cc1-c1nc2ccccc2o1 | 102 | . | 163* | -2 | -1 | . | 133* | 99 | 95
CCCCCC(=O)NCc1c(C(F)(F)F)nn(C)c1N1CCOCC1 | 97 | 0 | 99 | 1 | 27 | 0.97 | . | . | .
O=S(=O)(c1ccc(Br)cc1)N1CCN(c2cc(-c3ccccc3)nc3ncnn23)CC1 | 102 | . | 146* | -1 | -13 | 0.8 | 108 | 99 | 96
Cc1cc(C(=O)OCC(=O)Nc2ccccc2[N+](=O)[O-])c2ccccc2n1 | 88 | -4 | 93 | 13 | -6 | 1 | . | . | .
COc1ccc(C2Nc3ccccc3C(=O)N2c2ccc(C)cc2)cc1Cn1nc(C)c([N+](=O)[O-])c1C (stereo not given) | 107 | -5 | 104 | -7 | 47 | 1.5 | . | . | .
CCN1C(=O)N(C)[C@@H](c2ccccc2)C(C(C)=O)=C1C | . | -35 | . | . | . | . | . | . | .
O=C(Nc1ccc(Cl)cn1)c1ccc2ccccc2n1 | 112 | 23 | 178* | -14 | 10 | 3.2 | 192* | 130* | 137*
N#CC1=C2N=C(N)c3ccccc3N2C2=C(C(=O)CCC2)C1c1ccc(Cl)cc1 (stereo not given) | 93 | . | 183* | 8 | -8 | 0.45 | 149* | 97 | 97
CCOC(=O)CNC(=S)n1ncnc1N | 93 | 3 | 125 | 7 | -10 | 1.4 | . | . | .
Cc1cc(=O)n2[nH]c(Nc3cccc(Cl)c3)nc2n1 | . | 2 | . | . | . | . | . | . | .
NNc1nc2c(Cl)ccc(Cl)c2s1 | 85 | -9 | 146* | 17 | -12 | 0.85 | 125 | 103 | 90
CCOC(=O)c1cnn(-c2nc3c(C)cccc3s2)c1C | 98 | . | 152* | 2 | 7 | 1.4 | 130 | 101 | 102
Cc1cccc(NC(=S)N(CCN2CCOCC2)Cc2cc3cc4c(cc3[nH]c2=O)OCCO4)c1 | 97 | -7 | 106 | 2 | -4 | 0.52 | . | . | .
CS(=O)(=O)c1ccc2nc(NC(=O)CCN3C(=O)c4ccccc4C3=O)sc2c1 | 104 | -2 | 104 | -8 | 13 | 1.1 | . | . | .
O=C(O)C1CC=CCC1C(=O)Nc1ccc(S(=O)(=O)N2CCCc3ccccc32)cc1 (stereo not given) | 103 | 12 | 162* | -4 | 3 | 1.6 | 146* | 106 | 107
O=C(COC(=O)/C=C/c1ccccc1[N+](=O)[O-])NC1CCS(=O)(=O)C1 (stereo not given) | 77 | -11 | 140* | 25 | 0 | 0.95 | 187* | 117 | 126*
c1ccc(-c2nnc3ccc(N4CCCC4)nn23)cc1 | 108 | . | 89 | -9 | 4 | 1.5 | . | . | .
O=C/C(=C\Nc1ccccn1)c1nc2ccccc2o1 | 99 | . | 158* | 1 | 12 | 0.81 | 144* | 114 | 100
CC(C(=O)N1CCc2ccccc21)N1CCc2ccccc2C1 (stereo not given) | 94 | . | 146* | 6 | 11 | 1 | 119 | 103 | 102
CCOCC(=O)Nc1nc2ccc(S(C)(=O)=O)cc2s1 | 122 | -16 | 91 | -23 | -8 | 1.4 | . | . | .
Cc1cc(C)c(C#N)c(SCc2nc3ccccc3[nH]2)n1 | 117 | -1 | 185* | -18 | 148* | 2.9 | 165* | 110 | 105
CC(C)NC(=O)c1cc2c(-c3ccc(Cl)cc3)nn(C)c2s1 | 95 | . | 158* | 6 | -12 | 1 | 150* | 109 | 105
Clc1ccc(N/N=C/c2cccnc2)cc1 | 111 | . | 96 | -13 | 41 | 1.8 | . | . | .
SMILES | STAT1 act-1 | Pf gamet viab | STAT3 act-1 | STAT1 inh | APP 5'UTR act | NF-kB expr up | STAT3 act-2 | NFkB act 2 | STAT1 act-2
CCN1C(=S)SC(=O)C1=C1C=C(C)OC(C)=C1 | 98 | . | 97 | 1 | 44 | 1.4 | . | . | .
COC(=O)c1ccc(N2CCN(CC(=O)c3ccc(-c4ccccc4)cc3)CC2)c([N+](=O)[O-])c1 | 108 | . | 144* | -9 | 6 | 1.3 | 138* | 108 | 124*
O=C(COc1ccc2ccccc2c1Br)N1CCN(c2ccccn2)CC1 | 101 | . | 101 | -1 | 6 | 1 | . | . | .
O=C(Nc1cnn(C23CC4CC(CC(C4)C2)C3)c1)c1cc(-c2ccccc2)on1 | 106 | . | 87 | -6 | -16 | 1 | . | . | .
CC(=O)Nc1nc2c(ccc3ccccc32)s1 | . | 15 | . | . | . | . | . | . | .
CNC(=S)NNc1ccccc1[N+](=O)[O-] | 103 | -9 | 117 | -6 | 15 | 0.89 | . | . | .
CCC(CC)NC(=O)Cc1ccccc1[N+](=O)[O-] | 94 | 2 | 138* | 10 | -11 | 1.2 | 140* | 108 | 97
CCN(CC)C(=O)Nc1cnc2ccccc2c1 | 109 | . | 106 | -10 | 37 | 1.9 | . | . | .
O=C(O)c1ccc2c(c1)OCCCO2 | . | 2 | . | . | . | . | . | . | .
N/C(=N\OC(=O)c1cc(Br)ccc1Cl)c1cccnc1 | 115 | . | 138* | -20 | 36 | 2 | 132 | 113 | 113
Cc1cc(C)n2nc(Nc3ccccc3)cc2n1 | 83 | . | 157* | 18 | 27 | 2 | 168* | 112 | 105
N#Cc1ccc(/C=C\c2nccc3c2[nH]c2ccccc23)cc1 | 119 | 2 | 157* | -24 | 10 | 0.72 | 141* | 103 | 103
CCOc1ccccc1N(CC(=O)Nc1ccccc1F)S(=O)(=O)c1ccccc1 | . | 4 | . | . | . | . | . | . | .
COCCn1nnnc1C(c1cc2cc(C)ccc2[nH]c1=O)N1CCc2ccccc21 (stereo not given) | 96 | . | 150* | 5 | . | 1 | 106 | 108 | 97
Cc1csc(-c2coc3cc(O)cc(C)c3c2=O)n1 | 124 | . | 148* | -26 | 38 | 2.1 | 160* | 106 | 131*
c1cncc(-c2nnc(-c3cccnc3)nn2)c1 | 105 | . | 100 | -6 | 3 | 1 | . | . | .
CN(c1ccccc1)S(=O)(=O)c1ccc(Cl)c(C(=O)Nc2nc3ccccc3[nH]2)c1 | 102 | 8 | 99 | -3 | 9 | 1.4 | . | . | .
CCOC(=O)C1(CC2CCCCO2)CCN(Cc2cc3ccccc3[nH]2)CC1 (stereo not given) | 81 | -9 | 144* | 19 | 14 | 1 | 136* | 104 | 95
CCOc1cc(/C=N/N=C(N)N)ccc1OCc1ccc(Cl)cc1 | 93 | -16 | 91 | 7 | -27 | 2.6 | . | . | .
